Measured values reported in ChEMBL document CHEMBL1123886 (J Med Chem, 1987).
pIC50: −log10 of the molar value. Active and inactive are the calls of the source. The rule behind the calls is not given here.

Assays:
[1] = tested on: Lewis lung carcinoma cell line; test: Optimal dose to inhibit the LL (Lewis lung carcinoma model) cells in vivo after intraperitoneal administration.; assay type: functional, Mus musculus; design: unit: mg/kg/day
Procedure, shortened: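 Mice were inoculated iv with 10^6 Lewis lung carcinoma cells. OD is the optimal dose in mg/kg per day. Lifespan increase above 40% is significant, and long-term survival was scored at 60 days.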

P388/ADR [2] = test: Percent increase in life span, of the drug-treated tumor-bearing animals vs nontreated tumor-bearing controls with P388/ADR cells.; assay type: functional, Mus musculus
Procedure, shortened: (§1)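 Groups of 6. Optimal dose is in mg/kg per day. ILSmax is the % lifespan increase over untreated tumor-bearing controls at the optimal dose; above 20% counted significant. Cures are 50-day survivors.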

L1210 = test: Ability to inhibit the growth of leukemia L1210 cells in vitro.; assay type: functional, cell-based; settings: Mus musculus
Procedure, shortened: (§2)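 Cultured leukemia L1210 or human colon tumor HCT-8 cells were exposed to drug for 40 h.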

P388/ADR [3] = test: Optimal dose required to inhibit the P388/ADR cells in vivo after intraperitoneal administration.; assay type: functional, Mus musculus; design: unit: mg/kg/day
P388 [4] = test: Percent increase in life span of the drug-treated tumor-bearing animals vs nontreated tumor-bearing controls with P388 leukemia cells.; assay type: functional, Mus musculus; procedure, shortened: as §1
[5] = Lipophilicity (Rm).; assay type: physicochemical
P388 [6] = test: Optimal dose required to inhibit the P388 intraperitoneal administration.; assay type: functional, Mus musculus; design: unit: mg/kg/day
[7] = tested on: Lewis lung carcinoma cell line; test: Percent increase in life span, of the drug-treated tumor-bearing animals vs nontreated tumor-bearing controls with LL (Lewis lung carcinoma model) cells.; assay type: functional, Mus musculus
Procedure, shortened: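 Groups of 6. Optimal dose is in mg/kg per day. ILSmax is the % lifespan increase over untreated tumor-bearing controls at the optimal dose; above 40% counted significant. Cures are 60-day survivors.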

HCT-8 = test: Ability to inhibit the growth of human colon tumor HCT-8 cells in vitro.; assay type: functional, cell-based; procedure, shortened: as §2
poly[d(A-T)] = test: Binding constant for poly[d(A-T)] by ethidium bromide displacement
Mus musculus = species: Mus musculus; test: Percent increase in life span of the drug treated tumor bearing animals vs nontreated tumor bearing controls was determined against P388/ADR cells;NA= not active; assay type: functional, organism-based
Procedure, shortened: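 Mice were inoculated ip with 10^6 P388 or ADR/P388 cells. OD is the optimal dose in mg/kg per day. ILSmax is the % lifespan increase over untreated tumor-bearing controls at the OD; above 20% is significant. Long-term survival was scored at 50 days.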

| SMILES | OD [1] | ILS max (P388/ADR [2]) | pIC50 (L1210) | OD (P388/ADR [3]) | ILS max (P388 [4]) | Rm [5] | OD (P388 [6]) | ILS max [7] | pIC50 (HCT-8) | Log K (poly[d(A-T)]) | ILS max (Mus musculus) |
| --- | --- | --- | --- | --- | --- | --- | --- | --- | --- | --- | --- |
| CNc1cc(NC(=O)OC)ccc1Nc1c2ccccc2nc2c(C)cccc12 | 20 | 43 | 7.00 | 20 | 114 | 0.56 | 13.3 | 122 | 6.72 | 6.74 |  |
| CNc1cc(NC(=O)OC)ccc1Nc1c2ccc(F)cc2nc2c(OC)cccc12 | 45 |  | 6.03 | 45 | 125 | 0.45 | 100 | 52 | 5.80 | 6.27 | inactive |
| CNc1cc(NC(=O)OC)ccc1Nc1c2ccc(F)cc2nc2c(C)cccc12 | 45 | 47 | 6.28 | 65 | 43 | 0.52 | 65 | 126 | 6.21 | 7.37 |  |
| CNc1cc(NC(=O)OC)ccc1Nc1c2ccc(Br)cc2nc2c(OC)cccc12 | 100 | 20 | 6.44 | 65 | 98 | 0.55 | 65 | 31 |  | 6.43 |  |
| CNc1cc(NC(=O)OC)ccc1Nc1c2ccc(Cl)cc2nc2c(C)cccc12 | 45 | 79 | 6.73 | 45 | 173 | 0.67 | 45 | 143 | 6.48 | 7.52 |  |
| COc1cc(NS(C)(=O)=O)ccc1Nc1c2ccccc2nc2ccccc12 [AMSACRINE] |  |  |  |  |  | 0.18 |  |  |  |  | inactive |
| CNC(=O)c1cccc2c(Nc3ccc(NC(=O)OC)cc3NC)c3ccccc3nc12 | 65 |  | 6.08 | 65 | 60 | 0.43 | 65 | 58 | 5.56 | 6.48 |  |
| CNc1cc(NC(=O)OC)ccc1Nc1c2ccc(C)cc2nc2c(C)cccc12 | 20 | 33 | 7.36 | 13.3 | 181 | 0.51 | 20 | 171 | 7.10 | 6.95 |  |
| CNc1cc(NC(=O)OC)ccc1Nc1c2ccccc2nc2cc(OC)ccc12 | 45 | 89 | 6.77 | 65 | 108 | 0.45 | 45 | 85 | 6.48 | 6.74 |  |
| CNc1cc(NC(=O)OC)ccc1Nc1c2ccc(C)cc2nc2c(OC)cccc12 | 65 | 57 | 7.96 | 45 | 128 | 0.61 | 45 | 107 |  | 7.34 |  |
| CNc1cc(NC(=O)OC)ccc1Nc1c2ccccc2nc2c(OC)cccc12 | 30 | 35 | 6.27 | 30 | 98 | 0.41 | 30 | 167 | 6.20 | 6.57 |  |
| CNc1cc(NC(=O)OC)ccc1Nc1c2ccccc2nc2cc(Cl)ccc12 | 45 | 35 | 6.76 | 65 | 104 | 0.73 | 65 | 92 | 6.26 | 6.13 |  |
| CNc1cc(NC(=O)OC)ccc1Nc1c2ccc(Br)cc2nc2c(C)cccc12 | 30 | 42 | 6.74 | 45 | 286 | 0.69 | 45 | 82 | 6.64 | 7.52 |  |
| CNC(=O)c1cccc2c(Nc3ccc(NC(=O)OC)cc3NC)c3cccc(OC)c3nc12 | 65 | 31 | 5.76 | 45 | 92 | 0.45 | 65 | 47 |  | 6.95 |  |
| CNc1cc(NC(=O)OC)ccc1Nc1c2ccccc2nc2cc(I)ccc12 | 65 |  | 6.96 | 100 | 92 | 0.65 | 45 | 68 | 6.46 | 6.12 | inactive |
| CNc1cc(NC(=O)OC)ccc1Nc1c2ccccc2nc2cc(F)ccc12 | 100 | 21 | 6.70 | 100 | 110 | 0.63 | 65 | 83 | 6.38 | 5.77 |  |
| CNc1cc(NC(=O)OC)ccc1Nc1c2ccccc2nc2cc(Br)ccc12 | 45 | 29 | 6.47 | 45 | 101 | 0.7 | 45 | 86 | 6.10 | 6.87 |  |
| CNc1cc(NC(=O)OC)ccc1Nc1c2ccccc2nc2c(C(N)=O)cccc12 | 65 |  | 5.80 | 100 | 32 | 0.06 | 100 |  | 5.44 | 6 |  |
| CNc1cc(NC(=O)OC)ccc1Nc1c2ccccc2nc2cc([N+](=O)[O-])ccc12 | 65 |  | 5.30 | 20 | 48 | 0.4 | 30 | 49 |  | 6.58 | inactive |
| CNc1cc(NC(=O)OC)ccc1Nc1c2ccccc2nc2c(F)cccc12 | 65 | 43 | 5.85 | 100 | 103 | 0.37 | 65 | 77 | 5.55 | 5.82 |  |
| CNC(=O)c1cccc2c(Nc3ccc(NC(=O)OC)cc3NC)c3cccc(C)c3nc12 | 30 | 35 | 5.92 | 30 | 99 | 0.5 | 20 | 84 | 5.73 | 7.12 |  |
| CNc1cc(NC(=O)OC)ccc1Nc1c2ccc(Cl)cc2nc2c(OC)cccc12 | 65 | 73 | 6.18 | 100 | 177 | 0.54 | 100 | 133 | 5.96 | 6.93 |  |
| CNc1cc(NS(C)(=O)=O)ccc1Nc1c2ccccc2nc2ccccc12 |  |  |  | 13.3 |  | 0.17 |  |  |  |  | inactive |
| CN(C)c1cc(NS(C)(=O)=O)ccc1Nc1c2ccccc2nc2ccccc12 |  | 41 |  | 100 |  | 0.41 | 166 |  |  |  |  |
